# The source made the active and inactive calls. No cut-off for these calls is given here.
# How the values were obtained:
# OVCAR-4 [1] = test: Growth inhibition of human OVCAR4 cells assessed as cell growth at 10 uM relative to untreated control; format: functional; conditions: read-out: Activity
# BT-549 [2] = test: Growth inhibition of human BT549 cells assessed as cell growth at 10 nM relative to untreated control; format: functional; conditions: read-out: Activity
# Malme-3M = test: Growth inhibition of human MALME-3M cells; format: functional
# [3] = Growth inhibition of human Hs 578T cells assessed as cell growth at 1 uM relative to untreated control; format: functional; conditions: read-out: Activity
# SR = test: Growth inhibition of human SR cells assessed as cell growth at 1 nM relative to untreated control; format: functional; conditions: read-out: Activity
# CAKI-1 = test: Growth inhibition of human Caki1 cells assessed as cell growth at 100 nM relative to untreated control; format: functional; conditions: read-out: Activity
# Summary of the method: (§1)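 Run externally at the National Cancer Institute as a 59-cell-line panel screen, with concentrations up to 100 μM. Growth was scored relative to control, where negative growth or total cell kill was possible. Data are in the Supporting Information.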
# HCT-15 [4] = test: Growth inhibition of human HCT15 cells assessed as cell growth at 100 nM relative to untreated control; format: functional; conditions: read-out: Activity; summary of the method: as §1
# IGROV-1 [5] = test: Growth inhibition of human IGROV1 cells assessed as cell growth at 1 uM relative to untreated control; format: functional; conditions: read-out: Activity
# SNB-75 = test: Growth inhibition of human SNB75 cells assessed as cell growth at 1 nM relative to untreated control; format: functional; conditions: read-out: Activity
# BT-549 [6] = test: Growth inhibition of human BT549 cells; format: functional
# OVCAR-4 [7] = test: Growth inhibition of human OVCAR4 cells assessed as cell growth at 1 uM relative to untreated control; format: functional; conditions: read-out: Activity
# SK-OV-3 [8] = test: Growth inhibition of human SKOV3 cells assessed as cell growth at 1 nM relative to untreated control; format: functional; conditions: read-out: Activity
# SK-MEL-28 = test: Growth inhibition of human SK-MEL-28 cells assessed as cell growth at 10 uM relative to untreated control; format: functional; conditions: read-out: Activity
# PC-3 [9] = test: Growth inhibition of human PC3 cells assessed as cell growth at 10 nM relative to untreated control; format: functional; conditions: read-out: Activity
# [10] = Growth inhibition of human Hs 578T cells assessed as cell growth at 100 nM relative to untreated control; format: functional; conditions: read-out: Activity
# MOLT-4 [11] = test: Growth inhibition of human MOLT4 cells assessed as cell growth at 10 nM relative to untreated control; format: functional; conditions: read-out: Activity
# UACC-62 = test: Growth inhibition of human UACC62 cells assessed as cell growth at 10 uM relative to untreated control; format: functional; conditions: read-out: Activity
# K562 = test: Growth inhibition of human K562 cells assessed as cell growth at 1 nM relative to untreated control; format: functional; conditions: read-out: Activity
# RXF 393 [12] = test: Growth inhibition of human RXF393 cells assessed as cell growth at 100 nM relative to untreated control; format: functional; conditions: read-out: Activity
# SF-295 = test: Growth inhibition of human SF295 cells assessed as cell growth at 1 nM relative to untreated control; format: functional; conditions: read-out: Activity
# OVCAR-3 = test: Growth inhibition of human OVCAR-3 cells; format: functional; conditions: read-out: LC50 (the source's name)
# MDA-MB-231 = test: Growth inhibition of human MDA-MB-231 cells assessed as cell growth at 10 uM relative to untreated control; format: functional; conditions: read-out: Activity
# UO-31 = test: Growth inhibition of human UO31 cells assessed as cell growth at 100 nM relative to untreated control; format: functional; conditions: read-out: Activity
# EKVX = test: Growth inhibition of human EKVX cells assessed as cell growth at 10 uM relative to untreated control; format: functional; conditions: read-out: Activity; summary of the method: as §1
# COLO 205 = test: Growth inhibition of human COLO205 cells assessed as cell growth at 1 nM relative to untreated control; format: functional; conditions: read-out: Activity
# [13] = biological target: DNA (cytosine-5)-methyltransferase 3B (Homo sapiens) (UniProt Q9UBC3); test: Binding affinity to DNMT3b in human PC3 cells cytoplasm at 5 uM after 6 hrs by antibody staining; format: cell-based; conditions: PC-3
# Summary of the method: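 PC-3 cells were plated overnight on fibronectin/[…]-coated slides and treated with 5 μM compound or DMSO for 1-6 h. Cells were PBS-washed, fixed in 4% formaldehyde, and stained with propidium iodide (nuclei) and anti-DNMT3a or anti-DNMT3b antibody. The compound was excited at 725 nm by multiphoton laser and imaged through a 500-550 nm filter by confocal microscopy.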
# DU-145 = test: Growth inhibition of human DU145 cells assessed as cell growth at 1 nM relative to untreated control; format: functional; conditions: read-out: Activity; summary of the method: as §1
# SNB-19 = test: Growth inhibition of human SNB19 cells assessed as cell growth at 100 nM relative to untreated control; format: functional; conditions: read-out: Activity
# HCC 2998 = test: Growth inhibition of human HCC2998 cells; format: functional; conditions: read-out: LC50 (the source's name); summary of the method: as §1
# RXF 393 [14] = test: Growth inhibition of human RXF393 cells assessed as cell growth at 10 uM relative to untreated control; format: functional; conditions: read-out: Activity
# IGROV-1 [15] = test: Growth inhibition of human IGROV1 cells assessed as cell growth at 10 nM relative to untreated control; format: functional; conditions: read-out: Activity
# MOLT-4 [16] = test: Growth inhibition of human MOLT4 cells assessed as cell growth at 10 uM relative to untreated control; format: functional; conditions: read-out: Activity
# BT-549 [17] = test: Growth inhibition of human BT549 cells assessed as cell growth at 10 uM relative to untreated control; format: functional; conditions: read-out: Activity
# A549 = test: Growth inhibition of human A549 cells; format: functional
# U-251 = test: Growth inhibition of human U251 cells assessed as cell growth at 1 nM relative to untreated control; format: functional; conditions: read-out: Activity
# SK-OV-3 [18] = test: Growth inhibition of human SKOV3 cells assessed as cell growth at 1 uM relative to untreated control; format: functional; conditions: read-out: Activity
# SN12C = test: Growth inhibition of human SN12C cells assessed as cell growth at 100 nM relative to untreated control; format: functional; conditions: read-out: Activity
# SK-MEL-2 = test: Growth inhibition of human SK-MEL-2 cells assessed as cell growth at 10 uM relative to untreated control; format: functional; conditions: read-out: Activity
# MDA-MB-435 = test: Growth inhibition of human MDA-MB-435 cells assessed as cell growth at 10 uM relative to untreated control; format: functional; conditions: read-out: Activity
# PC-3 [19] = test: Increase in RASSF1A gene expression in human PC3 cells at 5 uM after 3 days hrs by RT-PCR; format: functional, cell-based
# Summary of the method: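 PC-3 cells incubated 3 days with compound, then RNA extracted with TRIzol. 500 ng total RNA reverse-transcribed with random hexamers. RASSF1A amplified with previously described primers and conditions. Products run on 1.5% agarose and stained with ethidium bromide. Bands quantified by densitometry against untreated cells, with RASSF1A re-expression from the reference alkaloid set to 100%.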
# LOX IMVI = test: Growth inhibition of human LOXIMVI cells assessed as cell growth at 10 uM relative to untreated control; format: functional; conditions: read-out: Activity
# HCT-15 [20] = test: Growth inhibition of human HCT15 cells assessed as cell growth at 1 uM relative to untreated control; format: functional; conditions: read-out: Activity; summary of the method: as §1
# SF-539 [21] = test: Growth inhibition of human SF539 cells assessed as cell growth at 10 nM relative to untreated control; format: functional; conditions: read-out: Activity
# SF-539 [22] = test: Growth inhibition of human SF539 cells assessed as cell growth at 1 nM relative to untreated control; format: functional; conditions: read-out: Activity
# [23] = read-out: LC50 (the source's name)
compound,measurement,setting,value
COc1ccc2c(c1)[nH]c1c(C)c(OS(=O)(=O)c3cccc4c(N(C)C)cccc34)ccc12,growth at 10 µM,OVCAR-4 [1],30%
same,growth at 0.01 µM,BT-549 [2],90%
same,GI50,Malme-3M,3.62 µM
same,TGI,Malme-3M,> 100 µM
same,CC50,Malme-3M; [23],> 100 µM
same,growth at 1 µM,[3],20%
same,growth at 0.001 µM,SR,102%
same,growth at 0.1 µM,CAKI-1,81%
same,growth at 0.1 µM,HCT-15 [4],92%
same,growth at 1 µM,IGROV-1 [5],59%
same,growth at 0.001 µM,SNB-75,107%
same,GI50,BT-549 [6],5.08 µM
same,TGI,BT-549 [6],> 100 µM
same,CC50,BT-549 [6]; [23],> 100 µM
same,growth at 1 µM,OVCAR-4 [7],44%
same,growth at 0.001 µM,SK-OV-3 [8],103%
same,growth at 10 µM,SK-MEL-28,19%
same,growth at 0.01 µM,PC-3 [9],100%
same,growth at 0.1 µM,[10],88%
same,growth at 0.01 µM,MOLT-4 [11],97%
same,growth at 10 µM,UACC-62,29%
same,growth at 0.001 µM,K562,103%
same,growth at 0.1 µM,RXF 393 [12],100%
same,growth at 0.001 µM,SF-295,94%
same,CC50,OVCAR-3,> 100 µM
same,growth at 10 µM,MDA-MB-231,40%
same,growth at 0.1 µM,UO-31,92%
same,growth at 10 µM,EKVX,16%
same,growth at 0.001 µM,COLO 205,104%
same,Activity,[13],Active
same,growth at 0.001 µM,DU-145,113%
same,growth at 0.1 µM,SNB-19,88%
same,CC50,HCC 2998,> 100 µM
same,growth at 10 µM,RXF 393 [14],-32%
same,growth at 0.01 µM,IGROV-1 [15],110%
same,growth at 10 µM,MOLT-4 [16],7%
same,growth at 10 µM,BT-549 [17],13%
same,GI50,A549,4.98 µM
same,TGI,A549,> 100 µM
same,CC50,A549; [23],> 100 µM
same,growth at 0.001 µM,U-251,100%
same,growth at 1 µM,SK-OV-3 [18],32%
same,growth at 0.1 µM,SN12C,97%
same,growth at 10 µM,SK-MEL-2,18%
same,growth at 10 µM,MDA-MB-435,-1%
same,Activity,PC-3 [19],Active
same,growth at 10 µM,LOX IMVI,14%
same,growth at 1 µM,HCT-15 [20],25%
same,growth at 0.01 µM,SF-539 [21],95%
same,growth at 0.001 µM,SF-539 [22],104%

# Source: ChEMBL document CHEMBL1157638, “Fluorescent epigenetic small molecule induces expression of the tumor suppressor ras-association domain family 1A and inhibits human prostate xenograft” (J Med Chem, 2010)
